# Source: ChEMBL document CHEMBL1126849, “Synthesis of A-ring fluorinated derivatives of (17 alpha,20E/Z)-[125I]iodovinylestradiols: effect on receptor binding and receptor-mediated target tissue uptake” (J Med Chem, 1993)
# What was measured:
# Details in all cases: in vivo
# Rattus norvegicus [1] = experiment: Biodistribution in blood of immature femalee rat after 1 hr administration of 3 micro Ci (111 kBq) in the presence of (+E2); format: ADME, organism-based
# Procedure, shortened: (§1)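 Immature female Long Evans rats (21–24 days, 45–70 g), unanesthetized in retention cages, given 3 µCi (111 kBq) 125I-labeled steroid i.v. via lateral tail vein. Vehicle was ethanol diluted in saline containing 1% Tween-80, giving 9% ethanol final. The blocking group received 60 µg unlabeled estradiol co-injected. Rats were killed under ether by axillary bleeding, and tissues were KCl-washed and gamma-counted. Data are %ID/g, mean ± SE, n=3–5.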
# Rattus norvegicus [2] = experiment: Biodistribution in uterus/spleen, muscle, lungs of immature female rat after 1 hr administration of 3 micro Ci (111 kBq) in the presence of (+E2); format: ADME, organism-based
# Procedure, shortened: (§2)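 Immature female Long Evans rats (21–24 days, 45–70 g), 3–5 per group, unanesthetized in retention cages, given 3 μCi (111 kBq) 125I-labeled steroid by lateral tail vein. Vehicle: ethanol diluted with saline containing 1% Tween-80, final ethanol 9%. +E2 group co-injected 60 μg unlabeled estradiol (1 h only). Killed under ether; tissues KCl-washed, weighed, gamma-counted. Output: %ID/g (mean, SE) and uterus to blood or nontarget (muscle, spleen, lungs) ratios.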
# Rattus norvegicus [3] = experiment: Biodistribution in uterus/spleen, muscle, lungs of immature female rat after 5 hour administration of 3 micro Ci (111 kBq) in the absence of 60 microg estradiol; format: ADME, organism-based; procedure, shortened: as §2
# Rattus norvegicus [4] = experiment: Biodistribution in uterus/blood of immature female rat after 12 hour administration of 3 micro Ci (111 kBq) in the absence of 60 microg estradiol; format: ADME, organism-based; procedure, shortened: as §2
# Rattus norvegicus [5] = experiment: Biodistribution in uterus/spleen, muscle, lungs of immature female rat after 3 hour administration of 3 micro Ci (111 kBq) in the absence of 60 microg estradiol; format: ADME, organism-based; procedure, shortened: as §2
# Rattus norvegicus [6] = experiment: Biodistribution in liver of Iimmature female rat after 3 hour administration of 3 micro Ci (111 kBq) in the absence of 60 microg estradiol; format: ADME, organism-based; procedure, shortened: as §1
# Rattus norvegicus [7] = experiment: Biodistribution in uterus/spleen, muscle, lungs of immature female rat after 1 hr administration of 3 micro Ci (111 kBq) in the absence of 60 microg estradiol; format: ADME, organism-based; procedure, shortened: as §2
# Rattus norvegicus [8] = experiment: Biodistribution in blood of Immature Female rat after 5 hour administration of 3 micro Ci (111 kBq) in the absence of 60 microg estradiol; format: ADME, organism-based; procedure, shortened: as §1
# Rattus norvegicus [9] = experiment: Biodistribution in fat of Immature Female rat after 1 hr administration of 3 micro Ci (111 kBq) in the presence of (+E2); format: ADME, organism-based, Adipose tissue; procedure, shortened: as §1
# Rattus norvegicus [10] = experiment: Biodistribution in muscle of Immature Female rat after 3 hour administration of 3 micro Ci (111 kBq) in the absence of 60 microg estradiol; format: ADME, organism-based, Muscle tissue
# Procedure, shortened: (§3)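 Immature female Long Evans rats (21–24 days, 45–70 g), three to five per group, given 125I-labeled steroid (3 μCi, 111 kBq) by lateral tail vein without anesthesia. Vehicle: ethanol diluted in saline with 1% Tween-80, final ethanol 9%, 0.22 μm filtered. +E2 groups received 60 μg unlabeled estradiol co-injected. Killed under ether at set times; tissues KCl-washed, blotted, weighed, gamma counted; %ID/g, mean with SE.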
# Rattus norvegicus [11] = experiment: Biodistribution in uterus / spleen, muscle, lungs of Immature Female rat after 5 hour administration of 3 micro Ci (111 kBq) in the absence of 60 microg estradiol; format: ADME, organism-based
# Procedure, shortened: (§4)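 Same in vivo procedure: immature female Long Evans rats (21–24 days), three to five per group, 3 μCi (111 kBq) tracer i.v. via tail vein in 9% ethanol/saline/1% Tween-80, ± 60 μg estradiol co-injected at 1 h. Uterus %ID/g (gamma counting) divided by blood, or by nontarget organ (muscle, spleen, lungs), %ID/g to give ratios.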
# Rattus norvegicus [12] = experiment: Biodistribution in muscle of Immature Female rat after 12 hour administration of 3 micro Ci (111 kBq) in the absence of 60 microg estradiol; format: ADME, organism-based, Muscle tissue; procedure, shortened: as §3
# Rattus norvegicus [13] = experiment: Biodistribution in uterus of Immature Female rat after 5 hour administration of 3 micro Ci (111 kBq) in the absence of 60 microg estradiol; format: ADME, organism-based; procedure, shortened: as §2
# Rattus norvegicus [14] = experiment: Biodistribution in uterus / blood of Immature Female rat after 5 hour administration of 3 micro Ci (111 kBq) in the absence of 60 microg estradiol; format: ADME, organism-based; procedure, shortened: as §4
# Rattus norvegicus [15] = experiment: Biodistribution in muscle of Immature Female rat after 1 hr administration of 3 micro Ci (111 kBq) in the absence of 60 microg estradiol; format: ADME, organism-based, Muscle tissue; procedure, shortened: as §3
# Rattus norvegicus [16] = experiment: Biodistribution in uterus of Immature Female rat after 12 hour administration of 3 micro Ci (111 kBq) in the absence of 60 microg estradiol; format: ADME, organism-based; procedure, shortened: as §2
# Rattus norvegicus [17] = experiment: Biodistribution in uterus / spleen, muscle, lungs of Immature Female rat after 12 hour administration of 3 micro Ci (111 kBq) in the absence of 60 microg estradiol; format: ADME, organism-based; procedure, shortened: as §4
# Rattus norvegicus [18] = experiment: Biodistribution in uterus of Immature Female rat after 1 hr administration of 3 micro Ci (111 kBq) in the absence of 60 microg estradiol; format: ADME, organism-based; procedure, shortened: as §2
# Rattus norvegicus [19] = experiment: Biodistribution in fat of Immature Female rat after 12 hour administration of 3 micro Ci (111 kBq) in the absence of 60 microg estradiol; format: ADME, organism-based, Adipose tissue; procedure, shortened: as §1
# Rattus norvegicus [20] = experiment: Biodistribution in kidney of Immature Female rat after 1 hr administration of 3 micro Ci (111 kBq) in the absence of 60 microg estradiol; format: ADME, organism-based; procedure, shortened: as §1
# Rattus norvegicus [21] = experiment: Biodistribution in thyroid of Immature Female rat after 12 hour administration of 3 micro Ci (111 kBq) in the absence of 60 microg estradiol; format: ADME, organism-based, Thyroid gland; procedure, shortened: as §3
# Rattus norvegicus [22] = experiment: Biodistribution in spleen of Immature Female rat after 3 hour administration of 3 micro Ci (111 kBq) in the absence of 60 microg estradiol; format: ADME, organism-based; procedure, shortened: as §3
# Rattus norvegicus [23] = experiment: Biodistribution in lungs of Immature Female rat after 3 hour administration of 3 micro Ci (111 kBq) in the absence of 60 microg estradiol; format: ADME, organism-based, Lung; procedure, shortened: as §1
# Rattus norvegicus [24] = experiment: Biodistribution in muscle of Immature Female rat after 1 hr administration of 3 micro Ci (111 kBq) in the presence of (+E2); format: ADME, organism-based, Muscle tissue; procedure, shortened: as §3
# Rattus norvegicus [25] = experiment: Biodistribution in thyroid of Immature Female rat after 1 hr administration of 3 micro Ci (111 kBq) in the presence of (+E2); format: ADME, organism-based, Thyroid gland; procedure, shortened: as §3
# Rattus norvegicus [26] = experiment: Biodistribution in uterus / blood of Immature Female rat after 1 hr administration of 3 micro Ci (111 kBq) in the presence of (+E2); format: ADME, organism-based; procedure, shortened: as §4
# Rattus norvegicus [27] = experiment: Biodistribution in fat of Immature Female rat after 3 hour administration of 3 micro Ci (111 kBq) in the absence of 60 microg estradiol; format: ADME, organism-based, Adipose tissue; procedure, shortened: as §1
# Rattus norvegicus [28] = experiment: Biodistribution in uterus / blood of Immature Female rat after 1 hr administration of 3 micro Ci (111 kBq) in the absence of 60 microg estradiol; format: ADME, organism-based; procedure, shortened: as §4
# Rattus norvegicus [29] = experiment: Biodistribution in blood of Immature Female rat after 12 hour administration of 3 micro Ci (111 kBq) in the absence of 60 microg estradiol; format: ADME, organism-based; procedure, shortened: as §1
# Rattus norvegicus [30] = experiment: Biodistribution in liver of Immature Female rat after 1 hr administration of 3 micro Ci (111 kBq) in the presence of (+E2); format: ADME, organism-based; procedure, shortened: as §1
# Rattus norvegicus [31] = experiment: Biodistribution in liver of Iimmature female rat after 1 hr administration of 3 micro Ci (111 kBq) in the presence of (+E2); format: ADME, organism-based; procedure, shortened: as §1
smiles,measurement,setting,value
CO[C@H]1C[C@@]2(C)[C@@H](CC[C@@]2(O)/C=C\I)[C@@H]2CCc3c(ccc(O)c3F)[C@H]21,ID/g,Rattus norvegicus [1],0.81%
C[C@]12CC[C@@H]3c4cc(F)c(O)cc4CC[C@H]3[C@@H]1CC[C@@]2(O)/C=C/I,ID/g,Rattus norvegicus [2],0.81%
same,ID/g,Rattus norvegicus [3],1.14%
same,ID/g,Rattus norvegicus [4],0.92%
same,ID/g,Rattus norvegicus [5],1.49%
same,ID/g,Rattus norvegicus [6],2.87%
same,ID/g,Rattus norvegicus [7],1.42%
CO[C@H]1C[C@@]2(C)[C@@H](CC[C@@]2(O)/C=C\I)[C@@H]2CCc3cc(O)c(F)cc3[C@H]21,ID/g,Rattus norvegicus [8],0.34%
same,ID/g,Rattus norvegicus [9],4.78%
same,ID/g,Rattus norvegicus [10],0.38%
same,ID/g,Rattus norvegicus [11],25.79%
same,ID/g,Rattus norvegicus [12],0.1%
same,ID/g,Rattus norvegicus [13],8.81%
same,ID/g,Rattus norvegicus [14],27.8%
same,ID/g,Rattus norvegicus [15],0.58%
same,ID/g,Rattus norvegicus [16],6.45%
same,ID/g,Rattus norvegicus [17],33.82%
same,ID/g,Rattus norvegicus [18],8.36%
same,ID/g,Rattus norvegicus [19],0.13%
same,ID/g,Rattus norvegicus [20],1.56%
same,ID/g,Rattus norvegicus [21],1899%
same,ID/g,Rattus norvegicus [22],0.39%
same,ID/g,Rattus norvegicus [23],0.54%
same,ID/g,Rattus norvegicus [24],2.3%
same,ID/g,Rattus norvegicus [25],170%
same,ID/g,Rattus norvegicus [26],1.12%
same,ID/g,Rattus norvegicus [27],1.15%
same,uterus/blood ratio,Rattus norvegicus [28],15.7
same,ID/g,Rattus norvegicus [29],0.17%
same,ID/g,Rattus norvegicus [30],10.39%
CO[C@H]1C[C@@]2(C)[C@@H](CC[C@@]2(O)/C=C/I)[C@@H]2CCc3c(ccc(O)c3F)[C@H]21,ID/g,Rattus norvegicus [8],0.17%
same,ID/g,Rattus norvegicus [9],2.3%
same,ID/g,Rattus norvegicus [10],0.56%
same,ID/g,Rattus norvegicus [11],26.5%
same,ID/g,Rattus norvegicus [12],0.25%
same,ID/g,Rattus norvegicus [13],12.04%
same,ID/g,Rattus norvegicus [14],68.66%
same,ID/g,Rattus norvegicus [15],0.98%
same,ID/g,Rattus norvegicus [16],12.64%
same,ID/g,Rattus norvegicus [17],50.9%
same,ID/g,Rattus norvegicus [18],8.02%
same,ID/g,Rattus norvegicus [19],0.83%
same,ID/g,Rattus norvegicus [20],2.03%
same,ID/g,Rattus norvegicus [21],475%
same,ID/g,Rattus norvegicus [22],0.48%
same,ID/g,Rattus norvegicus [23],0.69%
same,ID/g,Rattus norvegicus [24],0.91%
same,ID/g,Rattus norvegicus [25],71%
same,ID/g,Rattus norvegicus [26],3.57%
same,ID/g,Rattus norvegicus [27],2.04%
same,uterus/blood ratio,Rattus norvegicus [28],30.4
same,ID/g,Rattus norvegicus [29],0.1%
same,ID/g,Rattus norvegicus [30],3.24%
CO[C@H]1C[C@@]2(C)[C@@H](CC[C@@]2(O)/C=C/I)[C@@H]2CCc3cc(O)c(F)cc3[C@H]21,ID/g,Rattus norvegicus [31],4.4%
